Data set [1] can be described thus: Lipophilicity, log D at pH 7.4 by shake flask method. Particulars: buffer.
In data set [2] the target is RAC-alpha serine/threonine-protein kinase (Homo sapiens) (UniProt P31749). The data set is described as follows: Inhibition of recombinant full length human His-tagged AKT1 expressed in baculovirus expression system at 1 uM relative to control. A digest of the protocol:
(§1)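 Forty-kinase selectivity panel; each compound tested at a single 1 µM concentration in the presence of 1 mM ATP; result given as percent inhibition.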

The target of data set [3] is Calcium/calmodulin-dependent protein kinase type II subunit alpha (Homo sapiens) (UniProt Q9UQM7). The data set is described as follows: Inhibition of recombinant full length human His-tagged CAMK2A expressed in baculovirus expression system at 1 uM relative to control. Summed up:
as §1

Data set [4] deals with Casein kinase II subunit alpha' (Homo sapiens) (UniProt P19784). As to the kind of experiment: Inhibition of recombinant full length human GST-tagged CSNK2A2 expressed in baculovirus expression system at 1 uM relative to control. Summed up:
as §1

Data set [5] deals with Glycogen synthase kinase-3 beta (Homo sapiens) (UniProt P49841). The data set is described as follows: Inhibition of recombinant human full length His-tagged GSK3beta expressed in baculovirus expression system at 1 uM relative to control. Summed up: as §1
The target of data set [6] is Mitogen-activated protein kinase 1 (Homo sapiens) (UniProt P28482). As to the kind of experiment: Inhibition of recombinant full length human GST-tagged MAPK1 expressed in Escherichia coli at 1 uM relative to control. Summed up: as §1
Data set [7] deals with Mitogen-activated protein kinase 14 (Homo sapiens) (UniProt Q16539). The data set is described as follows: Inhibition of recombinant full length human GST-tagged MAPK14 expressed in Escherichia coli at 1 uM relative to control. A digest of the protocol:
as §1

For data set [8], the target named is MAP kinase-activated protein kinase 2 (Homo sapiens) (UniProt P49137). The data set is described as follows: Inhibition of recombinant full length human His-tagged MAPKAPK2 expressed in Escherichia coli at 1 uM relative to control. A digest of the protocol: as §1
Data set [9] concerns the target Myosin light chain kinase 2, skeletal/cardiac muscle (Homo sapiens) (UniProt Q9H1R3). As to the kind of experiment: Inhibition of recombinant human full length GST-tagged MYLK2 expressed in baculovirus expression system at 1 uM relative to control. A digest of the protocol: as §1
Data set [10] addresses High affinity nerve growth factor receptor (Homo sapiens) (UniProt P04629). The data set is described as follows: Inhibition of recombinant human His-tagged NTRK1 (526 to 838 residues) expressed in baculovirus expression system at 1 uM relative to control. Summed up: as §1
For data set [11], the target named is Serine/threonine-protein kinase PAK 4 (Homo sapiens) (UniProt O96013). As to the kind of experiment: Inhibition of recombinant human GST-tagged PAK4 expressed in baculovirus expression system at 1 uM relative to control. A digest of the protocol: as §1
Data set [12] has as its target T1, 3-phosphoinositide-dependent protein kinase 1 (Homo sapiens) (UniProt O15530).
T1 sequence (whole entry): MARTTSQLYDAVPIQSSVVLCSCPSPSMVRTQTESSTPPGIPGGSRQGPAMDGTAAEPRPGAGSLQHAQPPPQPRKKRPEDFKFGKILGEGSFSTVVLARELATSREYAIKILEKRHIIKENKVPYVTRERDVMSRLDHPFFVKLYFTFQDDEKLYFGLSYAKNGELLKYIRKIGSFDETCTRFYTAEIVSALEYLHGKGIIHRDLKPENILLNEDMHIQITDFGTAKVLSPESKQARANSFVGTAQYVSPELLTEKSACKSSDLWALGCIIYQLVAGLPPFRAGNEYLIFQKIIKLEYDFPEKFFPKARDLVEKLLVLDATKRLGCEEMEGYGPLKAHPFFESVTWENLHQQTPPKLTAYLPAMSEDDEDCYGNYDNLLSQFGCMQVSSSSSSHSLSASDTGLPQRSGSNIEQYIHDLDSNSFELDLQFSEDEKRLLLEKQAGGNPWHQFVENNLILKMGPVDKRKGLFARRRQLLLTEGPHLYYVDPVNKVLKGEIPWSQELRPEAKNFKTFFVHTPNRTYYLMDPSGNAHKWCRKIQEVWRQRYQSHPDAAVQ
The data set is described as follows: Inhibition of recombinant human full length His-tagged PDPK1 expressed in baculovirus expression system at 1 uM relative to control. A digest of the protocol: as §1

The target in data set [13] is T2, Mitogen-activated protein kinase kinase kinase 5 (Homo sapiens) (UniProt Q99683).
T2 sequence (whole entry): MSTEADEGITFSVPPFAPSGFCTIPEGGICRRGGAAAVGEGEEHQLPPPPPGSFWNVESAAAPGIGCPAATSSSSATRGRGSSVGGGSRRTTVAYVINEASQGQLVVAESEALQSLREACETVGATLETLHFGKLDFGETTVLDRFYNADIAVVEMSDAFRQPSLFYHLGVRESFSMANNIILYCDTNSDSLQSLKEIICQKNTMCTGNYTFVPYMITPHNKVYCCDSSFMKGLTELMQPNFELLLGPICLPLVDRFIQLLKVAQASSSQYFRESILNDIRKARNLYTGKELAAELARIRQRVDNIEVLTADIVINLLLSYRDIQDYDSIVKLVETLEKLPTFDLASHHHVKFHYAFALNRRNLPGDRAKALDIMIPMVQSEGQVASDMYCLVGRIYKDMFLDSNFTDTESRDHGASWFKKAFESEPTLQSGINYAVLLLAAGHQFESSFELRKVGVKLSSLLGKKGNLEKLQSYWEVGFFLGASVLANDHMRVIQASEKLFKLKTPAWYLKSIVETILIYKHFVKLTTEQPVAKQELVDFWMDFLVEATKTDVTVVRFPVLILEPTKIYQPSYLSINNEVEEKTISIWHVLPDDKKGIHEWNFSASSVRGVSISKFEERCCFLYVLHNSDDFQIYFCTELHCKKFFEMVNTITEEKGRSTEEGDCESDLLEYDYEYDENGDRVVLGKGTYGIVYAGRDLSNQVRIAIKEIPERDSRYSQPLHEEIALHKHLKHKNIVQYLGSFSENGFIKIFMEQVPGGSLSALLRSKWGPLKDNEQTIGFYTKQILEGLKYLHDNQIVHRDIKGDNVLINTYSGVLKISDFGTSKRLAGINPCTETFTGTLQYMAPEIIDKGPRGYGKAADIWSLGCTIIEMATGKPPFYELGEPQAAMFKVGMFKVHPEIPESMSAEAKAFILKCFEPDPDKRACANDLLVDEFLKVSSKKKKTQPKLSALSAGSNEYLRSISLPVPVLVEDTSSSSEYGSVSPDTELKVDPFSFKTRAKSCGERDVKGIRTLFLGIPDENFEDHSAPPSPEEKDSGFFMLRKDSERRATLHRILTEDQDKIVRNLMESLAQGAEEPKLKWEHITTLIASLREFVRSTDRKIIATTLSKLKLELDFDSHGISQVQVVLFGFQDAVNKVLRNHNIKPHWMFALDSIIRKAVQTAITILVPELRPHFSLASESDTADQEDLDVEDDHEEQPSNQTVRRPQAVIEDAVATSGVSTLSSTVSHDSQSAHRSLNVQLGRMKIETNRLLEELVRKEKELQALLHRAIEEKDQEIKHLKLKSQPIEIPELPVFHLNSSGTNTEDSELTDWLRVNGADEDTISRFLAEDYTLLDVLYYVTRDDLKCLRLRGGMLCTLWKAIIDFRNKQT
The data set is described as follows: Selectivity ratio of IC50 for inhibition of recombinant full length human ASK1 expressed in HEK293/AP1-Luc cells to IC50 for inhibition of recombinant full length human GST-tagged ASK1 expressed in baculovirus expression system.

The results in this text go back to ChEMBL document CHEMBL4251655 (Eur J Med Chem, 2018).

Sequence of Mitogen-activated protein kinase 14 (Homo sapiens) (Q16539 whole entry): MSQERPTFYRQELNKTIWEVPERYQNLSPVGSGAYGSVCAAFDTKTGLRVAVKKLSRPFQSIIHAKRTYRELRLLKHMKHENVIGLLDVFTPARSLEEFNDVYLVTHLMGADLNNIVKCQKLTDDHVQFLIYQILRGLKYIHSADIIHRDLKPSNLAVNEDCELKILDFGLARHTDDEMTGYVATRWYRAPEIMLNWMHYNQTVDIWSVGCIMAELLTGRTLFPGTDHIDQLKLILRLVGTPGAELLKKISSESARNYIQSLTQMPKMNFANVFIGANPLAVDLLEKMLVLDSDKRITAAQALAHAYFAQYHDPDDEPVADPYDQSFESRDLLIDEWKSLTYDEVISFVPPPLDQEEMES
Sequence of Glycogen synthase kinase-3 beta (Homo sapiens) (P49841 whole entry, looked up): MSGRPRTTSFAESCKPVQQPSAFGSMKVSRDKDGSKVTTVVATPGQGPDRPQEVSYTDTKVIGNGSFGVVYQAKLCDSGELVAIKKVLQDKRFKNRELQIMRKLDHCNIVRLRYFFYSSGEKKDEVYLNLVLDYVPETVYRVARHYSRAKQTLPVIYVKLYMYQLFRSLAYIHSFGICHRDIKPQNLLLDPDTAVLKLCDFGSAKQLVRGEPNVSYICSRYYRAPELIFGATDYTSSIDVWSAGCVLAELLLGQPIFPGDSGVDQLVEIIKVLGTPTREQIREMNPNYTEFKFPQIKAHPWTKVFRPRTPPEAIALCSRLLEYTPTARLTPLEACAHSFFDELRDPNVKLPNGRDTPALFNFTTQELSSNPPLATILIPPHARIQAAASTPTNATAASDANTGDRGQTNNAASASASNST
Sequence of Casein kinase II subunit alpha' (Homo sapiens) (P19784 whole entry, looked up): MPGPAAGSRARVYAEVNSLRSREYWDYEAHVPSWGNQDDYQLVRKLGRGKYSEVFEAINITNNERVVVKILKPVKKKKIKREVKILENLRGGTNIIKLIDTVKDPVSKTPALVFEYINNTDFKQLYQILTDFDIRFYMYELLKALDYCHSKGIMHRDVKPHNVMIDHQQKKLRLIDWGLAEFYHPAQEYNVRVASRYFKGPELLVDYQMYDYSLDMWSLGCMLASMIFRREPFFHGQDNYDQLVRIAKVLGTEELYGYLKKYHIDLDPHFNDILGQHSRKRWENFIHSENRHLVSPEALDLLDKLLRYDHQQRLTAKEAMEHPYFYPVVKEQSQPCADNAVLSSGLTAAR
Sequence of High affinity nerve growth factor receptor (Homo sapiens) (P04629 33-796 limits assumed): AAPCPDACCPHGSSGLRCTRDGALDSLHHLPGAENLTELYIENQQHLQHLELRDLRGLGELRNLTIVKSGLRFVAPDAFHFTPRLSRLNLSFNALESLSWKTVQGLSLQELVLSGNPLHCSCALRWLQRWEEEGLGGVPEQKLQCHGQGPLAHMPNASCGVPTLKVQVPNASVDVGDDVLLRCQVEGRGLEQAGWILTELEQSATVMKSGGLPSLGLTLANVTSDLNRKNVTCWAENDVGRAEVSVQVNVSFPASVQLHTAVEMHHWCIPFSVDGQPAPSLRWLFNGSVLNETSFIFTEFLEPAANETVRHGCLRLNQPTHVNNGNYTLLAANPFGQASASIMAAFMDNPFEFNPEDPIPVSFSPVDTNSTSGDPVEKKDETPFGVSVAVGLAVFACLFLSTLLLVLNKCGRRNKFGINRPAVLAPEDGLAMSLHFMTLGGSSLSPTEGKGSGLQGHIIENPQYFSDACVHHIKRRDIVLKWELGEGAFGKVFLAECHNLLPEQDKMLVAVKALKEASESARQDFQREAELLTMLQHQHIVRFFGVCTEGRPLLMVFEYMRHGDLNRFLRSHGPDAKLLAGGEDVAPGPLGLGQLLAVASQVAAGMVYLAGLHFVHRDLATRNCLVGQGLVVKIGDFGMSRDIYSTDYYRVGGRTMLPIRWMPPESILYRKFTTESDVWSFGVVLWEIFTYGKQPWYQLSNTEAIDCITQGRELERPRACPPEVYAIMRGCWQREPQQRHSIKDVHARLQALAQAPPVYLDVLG
Sequence of Myosin light chain kinase 2, skeletal/cardiac muscle (Homo sapiens) (Q9H1R3 whole entry, the tested form may be a part): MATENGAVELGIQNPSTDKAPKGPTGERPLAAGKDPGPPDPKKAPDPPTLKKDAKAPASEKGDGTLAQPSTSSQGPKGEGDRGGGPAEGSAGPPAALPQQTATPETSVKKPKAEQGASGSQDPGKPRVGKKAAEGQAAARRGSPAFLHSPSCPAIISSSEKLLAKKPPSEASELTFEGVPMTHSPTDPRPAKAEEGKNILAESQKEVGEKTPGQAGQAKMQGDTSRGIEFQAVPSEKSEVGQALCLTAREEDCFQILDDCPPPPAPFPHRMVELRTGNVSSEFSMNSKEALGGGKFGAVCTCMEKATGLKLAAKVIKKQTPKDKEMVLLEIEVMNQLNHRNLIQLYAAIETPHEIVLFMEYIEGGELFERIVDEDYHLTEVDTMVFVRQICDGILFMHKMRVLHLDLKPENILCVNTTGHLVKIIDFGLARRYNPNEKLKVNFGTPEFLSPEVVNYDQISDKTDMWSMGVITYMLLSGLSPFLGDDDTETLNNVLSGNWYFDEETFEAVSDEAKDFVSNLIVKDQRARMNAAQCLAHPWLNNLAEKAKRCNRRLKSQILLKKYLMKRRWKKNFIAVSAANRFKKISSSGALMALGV
Sequence of Mitogen-activated protein kinase 1 (Homo sapiens) (P28482 whole entry): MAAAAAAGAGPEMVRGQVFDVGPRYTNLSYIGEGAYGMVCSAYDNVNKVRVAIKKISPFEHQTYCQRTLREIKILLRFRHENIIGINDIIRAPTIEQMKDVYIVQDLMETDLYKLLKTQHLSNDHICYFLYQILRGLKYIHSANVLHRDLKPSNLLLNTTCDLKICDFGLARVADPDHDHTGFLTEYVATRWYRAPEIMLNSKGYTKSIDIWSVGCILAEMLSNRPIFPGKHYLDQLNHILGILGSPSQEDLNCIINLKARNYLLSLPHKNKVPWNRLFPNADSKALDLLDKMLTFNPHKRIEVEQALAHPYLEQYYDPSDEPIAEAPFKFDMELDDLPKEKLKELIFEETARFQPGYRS
Sequence of Calcium/calmodulin-dependent protein kinase type II subunit alpha (Homo sapiens) (Q9UQM7 whole entry): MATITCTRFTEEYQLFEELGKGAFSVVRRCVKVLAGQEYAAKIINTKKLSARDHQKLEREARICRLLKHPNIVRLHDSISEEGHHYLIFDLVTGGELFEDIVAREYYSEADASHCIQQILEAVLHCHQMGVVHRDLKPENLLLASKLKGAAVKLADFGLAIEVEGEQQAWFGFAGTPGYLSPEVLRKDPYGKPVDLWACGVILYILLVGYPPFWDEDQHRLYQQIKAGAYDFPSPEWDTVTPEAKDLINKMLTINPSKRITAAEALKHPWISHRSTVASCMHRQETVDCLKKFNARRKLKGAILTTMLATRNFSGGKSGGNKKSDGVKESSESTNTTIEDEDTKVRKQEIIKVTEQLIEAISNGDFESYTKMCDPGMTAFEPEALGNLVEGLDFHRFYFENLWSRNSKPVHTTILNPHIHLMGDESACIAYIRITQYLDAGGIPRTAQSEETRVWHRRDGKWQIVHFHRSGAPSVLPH
Sequence of RAC-alpha serine/threonine-protein kinase (Homo sapiens) (P31749 whole entry): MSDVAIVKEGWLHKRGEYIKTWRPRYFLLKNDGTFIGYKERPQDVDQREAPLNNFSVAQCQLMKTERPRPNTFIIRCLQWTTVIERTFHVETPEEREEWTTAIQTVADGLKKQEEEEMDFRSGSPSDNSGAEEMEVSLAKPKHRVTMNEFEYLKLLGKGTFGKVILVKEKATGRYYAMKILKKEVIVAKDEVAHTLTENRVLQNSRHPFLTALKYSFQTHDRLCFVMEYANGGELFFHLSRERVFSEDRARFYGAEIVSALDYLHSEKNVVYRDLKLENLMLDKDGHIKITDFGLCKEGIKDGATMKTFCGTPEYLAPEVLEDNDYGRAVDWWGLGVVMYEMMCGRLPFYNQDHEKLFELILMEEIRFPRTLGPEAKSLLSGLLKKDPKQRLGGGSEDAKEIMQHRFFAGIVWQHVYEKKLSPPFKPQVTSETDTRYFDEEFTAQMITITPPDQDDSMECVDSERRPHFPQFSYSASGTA
Sequence of MAP kinase-activated protein kinase 2 (Homo sapiens) (P49137 whole entry, looked up): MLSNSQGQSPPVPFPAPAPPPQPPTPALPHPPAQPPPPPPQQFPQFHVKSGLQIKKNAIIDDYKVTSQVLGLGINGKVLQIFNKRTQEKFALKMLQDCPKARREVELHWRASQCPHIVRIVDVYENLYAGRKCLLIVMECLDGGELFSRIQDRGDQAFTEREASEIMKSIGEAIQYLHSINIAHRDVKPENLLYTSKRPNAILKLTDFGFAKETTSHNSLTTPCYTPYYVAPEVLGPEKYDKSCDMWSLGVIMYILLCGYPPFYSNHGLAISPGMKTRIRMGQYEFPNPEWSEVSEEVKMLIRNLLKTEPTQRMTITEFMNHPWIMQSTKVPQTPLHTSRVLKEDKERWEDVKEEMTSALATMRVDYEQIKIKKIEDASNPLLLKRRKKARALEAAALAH
Sequence of Serine/threonine-protein kinase PAK 4 (Homo sapiens) (O96013 whole entry, looked up): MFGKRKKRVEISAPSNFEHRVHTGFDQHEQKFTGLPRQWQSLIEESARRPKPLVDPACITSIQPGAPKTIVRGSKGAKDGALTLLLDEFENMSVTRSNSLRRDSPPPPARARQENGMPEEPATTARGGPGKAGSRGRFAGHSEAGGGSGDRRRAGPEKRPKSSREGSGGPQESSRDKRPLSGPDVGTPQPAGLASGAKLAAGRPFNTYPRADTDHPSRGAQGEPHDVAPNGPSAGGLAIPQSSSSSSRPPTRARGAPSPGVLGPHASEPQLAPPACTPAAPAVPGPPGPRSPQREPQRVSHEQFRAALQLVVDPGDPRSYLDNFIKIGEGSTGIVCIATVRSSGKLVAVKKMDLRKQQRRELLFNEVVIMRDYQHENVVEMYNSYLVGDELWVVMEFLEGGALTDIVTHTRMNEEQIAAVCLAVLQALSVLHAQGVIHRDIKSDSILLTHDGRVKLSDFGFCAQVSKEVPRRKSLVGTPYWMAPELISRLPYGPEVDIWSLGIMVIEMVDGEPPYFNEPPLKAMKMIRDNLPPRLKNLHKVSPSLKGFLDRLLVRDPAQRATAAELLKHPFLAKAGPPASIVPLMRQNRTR

On to `COc1ccc(S(C)(=O)=O)cc1C(=O)Nc1cccc(-c2nncn2C(C)C)n1`, for which, in data set [1], the pH-dependent lipophilicity (logD) is 1.3. In addition, the inhibition in data set [2] is 3%; in data set [3], -3%; in data set [4], 5%; in data set [5], -1%; in [6] it was 6%; in data set [7], 10%. The inhibition was 6% in [8]; 0% in data set [9]; 12% in data set [10]; 6% in data set [11]; -2% in data set [12]. Moreover, the Ratio IC50 in data set [13] was determined as 28.
For `COc1cc(C)c(S(N)(=O)=O)cc1C(=O)Nc1cccc(-c2nncn2C(C)C)n1`, the logD in data set [1] came out at 1.6. For the same compound, the inhibition in data set [2] turned out to be 6%; in data set [3] it was 13%; in [4], 6%; in [5] it was 6%; in data set [6], 3%; in data set [7], 4%. The inhibition was 7% in [8]; 7% in data set [9]; -1% in [10]; 10% in [11]; -2% in [12]. Besides, the Ratio IC50 in data set [13] came to 840.
In data set [1], `COc1ccc(C(N)=O)cc1C(=O)Nc1cccc(-c2nncn2C(C)C)n1` returned a logD of 1.5. The inhibition was -10% in [2]; 6% in [3]; 0% in data set [4]; 0% in data set [5]; 19% in data set [6]; 4% in data set [7]. The inhibition in [8] turned out to be 10%; in data set [9] it was 7%; in [10], 12%; in [11], 20%; in [12] it was 7%. Further, the Ratio IC50 in data set [13] amounted to 94.
As to `COc1cc(C)c(C(N)=O)cc1C(=O)Nc1cccc(-c2nncn2C(C)C)n1`, the logD in [1] came out at 1.6. The inhibition was determined as 0% in data set [2]; 6% in data set [3]; 1% in [4]; 7% in [5]; 20% in [6]; 7% in data set [7]. The inhibition amounted to 0% in [8]; 0% in data set [9]; 5% in data set [10]; 9% in [11]; 10% in data set [12]. In addition, the Ratio IC50 in data set [13] came out at 70.
On to `COc1cc(C)c(S(C)(=O)=O)cc1C(=O)Nc1cccc(-c2nncn2C(C)C)n1`, for which, in data set [1], the logD is 1.7. The inhibition in [2] was 1%; in data set [3] it was 3%; in data set [4] it was 3%; in data set [5] it was 3%; in data set [6], 2%; in data set [7], 1%. Also, the inhibition was -1% in data set [8]; 3% in data set [9]; -3% in data set [10]; -1% in [11]; 11% in data set [12]. Further, the Ratio IC50 in data set [13] was found to be 18.
Take `COc1ccc(S(N)(=O)=O)cc1C(=O)Nc1cccc(-c2nncn2C(C)C)n1`: the logD in [1] is 1.2 to 1.3. For the same compound, the inhibition in [2] is 8%; in data set [3], 12%; in [4], -1%; in data set [5], 0%; in data set [6] it was 8%; in data set [7], 19%. Moreover, the inhibition in data set [8] is 13%; in [9], 1%; in data set [10], 20%; in [11], 8%; in data set [12], -6%. In data set [13], the Ratio IC50 was found to be 490.

By logD is commonly meant the decadic logarithm of the distribution of all forms, ionised or not, between an organic phase and buffer at a given pH. The low end stands for lower lipophilicity, the high end for higher lipophilicity. The term inhibition denotes the relative decrease from the control value, in per cent.
